Reference: ChEMBL document CHEMBL4229369, “Design, synthesis and antitubercular evaluation of benzothiazinones containing a piperidine moiety” (Eur J Med Chem, 2018)
Values after ≈ are worked out from the molar mass of the structure shown.

How the values were obtained:
Type in all cases: functional
[1] = system: Mycobacterium tuberculosis; experiment: Antitubercular activity against multi-drug resistant Mycobacterium tuberculosis isolate 16995 after 7 days by Alamar blue assay; conditions: isolate 16995, 168 h
Procedure, shortened: (§1)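 Inoculum grown to late log phase in Middlebrook 7H9 with 0.2% glycerol, 0.05% Tween 80 and 10% ADC, then washed in PBS, filtered through 8 µm to remove clumps and frozen at -80 °C. Twofold compound dilutions in 7H9-ADC-TG with 2 × 10⁵ CFU per well, 37 °C. Alamar blue and Tween 80 added on day 7, read after 16-24 h (ex 530/em 590 nm). MIC is the lowest concentration giving ≥90% fluorescence reduction versus bacterium-only controls.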

[2] = system: Mycobacterium tuberculosis; experiment: Antitubercular activity against multi-drug resistant Mycobacterium tuberculosis isolate 16883 after 7 days by Alamar blue assay; conditions: isolate 16883, 168 h; procedure, shortened: as §1
[3] = system: Mycobacterium tuberculosis; experiment: Antitubercular activity against multi-drug resistant Mycobacterium tuberculosis; procedure, shortened: as §1

For `O=c1nc(N2CCN(CC3CCCCC3)CC2)sc2c([N+](=O)[O-])cc(C(F)(F)F)cc12` [MACOZINONE], the MIC90 [1] was < 0.016 µg/mL and the MIC90 [2] was < 0.016 µg/mL.
With `CO[C@H]1/C=C/O[C@@]2(C)Oc3c(C)c(O)c4c(O)c(c(/C=N/N5CCN(C)CC5)c(O)c4c3C2=O)NC(=O)/C(C)=C\C=C\[C@H](C)[C@H](O)[C@@H](C)[C@@H](O)[C@@H](C)[C@H](OC(C)=O)[C@@H]1C` [RIFAMPIN] the MIC90 [1] was > 40 µg/mL and the MIC90 [2] was > 40 µg/mL.
`CN(CC1CCCCC1)C1CCN(c2nc(=O)c3cc(C(F)(F)F)cc([N+](=O)[O-])c3s2)CC1` was tested, and the MIC [3] was 0.016 µg/mL (≈ 0.033 µM).
`NNC(=O)c1ccncc1` [ISONIAZID] was tested, and the MIC90 [1] was > 40 µg/mL and the MIC90 [2] was > 40 µg/mL.
For `O=c1nc(N2CCC(CN3CCC(C(F)(F)F)CC3)CC2)sc2c([N+](=O)[O-])cc(C(F)(F)F)cc12`, the MIC90 [1] was < 0.016 µg/mL and the MIC90 [2] was < 0.016 µg/mL.
